pIC50: −log10 of the molar value. The source made the active and inactive calls. The rule behind the calls is not given here.
Assays:
[1] = molecular target: Mitogen-activated protein kinase kinase kinase 20 (Homo sapiens) (UniProt Q9NYL2); test: Inhibition of human ZAK at 1 uM using MBP as substrate in presence of 33P-ATP by ProQinase assay
[2] = molecular target: Serine/threonine-protein kinase Sgk3 (Homo sapiens) (UniProt Q96BR1); test: Inhibition of human SGK3 at 1 uM using RBER-GSK3 as substrate in presence of 33P-ATP by ProQinase assay
[3] = molecular target: Platelet-derived growth factor receptor alpha (Homo sapiens) (UniProt P16234); test: Inhibition of recombinant human PDGFRalpha (551 to […] residues) expressed in baculovirus infected Sf21 cells assessed as remaining activity at 1 uM using KKKKEEIYFFFG as substrate incubated for 30 mins in presence of [gamma-33P]ATP by filter binding method relative to control
[4] = molecular target: Phosphatidylinositol 4-phosphate 5-kinase type-1 alpha (Homo sapiens, UniProt Q99755); test: Inhibition of PIP5K1A (unknown origin) using D-myo-PIP as substrate incubated for 45 mins by ADP-Glo assay
[5] = molecular target: Tyrosine-protein kinase Yes (Homo sapiens) (UniProt P07947); test: Inhibition of recombinant human N-terminal His6-tagged YES1 (1 to 543 residues) expressed in baculovirus infected Sf21 cells assessed as remaining activity at 1 uM using Poly(Glu,Tyr) as substrate incubated for 30 mins in presence of [gamma-33P]ATP by filter binding method relative to control
[6] = molecular target: Myosin light chain kinase (Homo sapiens) (UniProt Q32MK0); test: Inhibition of human MYLK3 at 1 uM using RB-S6P as substrate in presence of 33P-ATP by ProQinase assay
[7] = molecular target: Serine/threonine-protein kinase MARK2 (Homo sapiens) (UniProt Q7KZI7); test: Inhibition of recombinant human N-terminal His6-tagged MARK2 (2 to 691 residues) expressed in baculovirus infected Sf21 cells assessed as remaining activity at 1 uM using KKKVSRSGLYRSPSMPENLNRPR as substrate incubated for 30 mins in presence of [gamma-33P]ATP by filter binding method relative to control
[8] = molecular target: SRSF protein kinase 1 (Homo sapiens) (UniProt Q96SB4); test: Inhibition of recombinant human N-terminal GST-tagged SRPK1 (2 to 654 residues) expressed in Escherichia coli assessed as remaining activity at 1 uM using RSRSRSRSRSRSRSR as substrate incubated for 30 mins in presence of [gamma-33P]ATP by filter binding method relative to control
[9] = molecular target: MAP/microtubule affinity-regulating kinase 4 (Homo sapiens) (UniProt Q96L34); test: Inhibition of human MARK4 at 1 uM using RBER-CHKtide as substrate in presence of 33P-ATP by ProQinase assay
[10] = molecular target: Tyrosine-protein kinase Mer (Homo sapiens) (UniProt Q12866); test: Inhibition of human MERTK at 1 uM using polyEY as substrate in presence of 33P-ATP by ProQinase assay
[11] = molecular target: CDK7/Cyclin H/MNAT1 (Homo sapiens) (UniProt P51946+P50613+P51948); test: Inhibition of human CDK7/CyclinH/MAT1 at 1 uM using RBER-CHKtide as substrate in presence of 33P-ATP by ProQinase assay; format: protein-complex assay
[12] = molecular target: Cyclin-Y/Cyclin-dependent kinase 16 (Homo sapiens) (UniProt Q00536+Q8ND76); test: Inhibition of human PCTAIRE1/CyclinY at 1 uM using RBER-GSK3 as substrate in presence of 33P-ATP by ProQinase assay; format: protein-complex assay
[13] = molecular target: Mitogen-activated protein kinase 11 (Homo sapiens) (UniProt Q15759); test: Inhibition of human P38beta at 1 uM using ATF2 as substrate in presence of 33P-ATP by ProQinase assay
[14] = molecular target: Tyrosine-protein kinase ZAP-70 (Homo sapiens) (UniProt P43403); test: Inhibition of human ZAP70 at 1 uM using polyEY as substrate in presence of 33P-ATP by ProQinase assay
[15] = molecular target: Calcium/calmodulin-dependent protein kinase type II subunit delta (Homo sapiens) (UniProt Q13557); test: Inhibition of human CAMK2D at 1 uM using RBER-CHKtide as substrate in presence of 33P-ATP by ProQinase assay
[16] = molecular target: Mitogen-activated protein kinase kinase kinase 10 (Homo sapiens) (UniProt Q02779); test: Inhibition of human MAP3K10 at 1 uM using histon H2B as substrate in presence of 33P-ATP by ProQinase assay
[17] = molecular target: ALK tyrosine kinase receptor (Homo sapiens) (UniProt Q9UM73); test: Inhibition of human GST/His-tagged ALK at 1 uM using polyEY as substrate in presence of 33P-ATP by ProQinase assay
[18] = molecular target: Tyrosine-protein kinase Lck (Homo sapiens) (UniProt P06239); test: Inhibition of recombinant human N-terminal His6-tagged LCK (2 to 509 residues) expressed in baculovirus infected Sf21 cells assessed as remaining activity at 1 uM using KVEKIGEGTYGVVYK as substrate incubated for 30 mins in presence of [gamma-33P]ATP by filter binding method relative to control
[19] = molecular target: Activin receptor type-2A (Homo sapiens) (UniProt P27037); test: Inhibition of human ACVR2A at 1 uM using casein as substrate in presence of 33P-ATP by ProQinase assay
[20] = molecular target: Mitogen-activated protein kinase kinase kinase kinase 5 (Homo sapiens) (UniProt Q9Y4K4); test: Inhibition of MAP4K5 (unknown origin) assessed as remaining activity at 1 uM relative to control
Summary of the method: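 Dundee panel of 140 protein kinases, tested at a single 1 μM concentration. Each assay was run in triplicate. Remaining activity is expressed relative to a control reaction without inhibitor, as mean ± S.D. Conditions for each kinase were those of the screening centre.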

[21] = molecular target: Ribosomal protein S6 kinase alpha-5 (Homo sapiens) (UniProt O75582); test: Inhibition of human RPS6KA5 at 1 uM using RBER-CHKtide as substrate in presence of 33P-ATP by ProQinase assay
[22] = molecular target: Receptor-type tyrosine-protein kinase FLT3 (Homo sapiens) (UniProt P36888); test: Inhibition of human FLT3 at 1 uM using Poly(Ala,Glu,Lys,Tyr) as substrate in presence of 33P-ATP by ProQinase assay
[23] = molecular target: Ephrin type-A receptor 4 (Homo sapiens) (UniProt P54764); test: Inhibition of human EPHA4 at 1 uM using polyEY as substrate in presence of 33P-ATP by ProQinase assay
[24] = molecular target: Tyrosine-protein kinase receptor TYRO3 (Homo sapiens) (UniProt Q06418); test: Inhibition of human TYRO3 at 1 uM using PolyEY as substrate in presence of 33P-ATP by ProQinase assay
[25] = molecular target: Mitogen-activated protein kinase 10 (Homo sapiens) (UniProt P53779); test: Inhibition of recombinant human N-terminal GST/C-terminal His6-tagged JNK3 (40 to 422 residues) expressed in Escherichia coli assessed as remaining activity at 1 uM using ATF2 as substrate incubated for 30 mins in presence of [gamma-33P]ATP by filter binding method relative to control
Mitogen-activated protein kinase 10 (Homo sapiens), sequence (P53779 whole entry, the tested form may be a part): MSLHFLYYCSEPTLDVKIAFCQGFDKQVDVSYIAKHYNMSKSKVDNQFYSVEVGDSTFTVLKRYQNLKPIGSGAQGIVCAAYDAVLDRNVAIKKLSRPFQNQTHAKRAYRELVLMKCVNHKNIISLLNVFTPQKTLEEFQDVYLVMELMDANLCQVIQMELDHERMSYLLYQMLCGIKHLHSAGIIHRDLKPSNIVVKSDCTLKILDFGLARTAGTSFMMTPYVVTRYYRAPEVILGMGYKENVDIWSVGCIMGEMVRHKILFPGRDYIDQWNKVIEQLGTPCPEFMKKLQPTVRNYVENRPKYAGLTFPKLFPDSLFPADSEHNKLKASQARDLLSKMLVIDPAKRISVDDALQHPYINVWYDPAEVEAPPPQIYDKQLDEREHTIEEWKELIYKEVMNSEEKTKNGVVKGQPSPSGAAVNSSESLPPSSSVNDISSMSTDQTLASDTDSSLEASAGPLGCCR

Platelet-derived growth factor receptor alpha (Homo sapiens), sequence (P16234 whole entry): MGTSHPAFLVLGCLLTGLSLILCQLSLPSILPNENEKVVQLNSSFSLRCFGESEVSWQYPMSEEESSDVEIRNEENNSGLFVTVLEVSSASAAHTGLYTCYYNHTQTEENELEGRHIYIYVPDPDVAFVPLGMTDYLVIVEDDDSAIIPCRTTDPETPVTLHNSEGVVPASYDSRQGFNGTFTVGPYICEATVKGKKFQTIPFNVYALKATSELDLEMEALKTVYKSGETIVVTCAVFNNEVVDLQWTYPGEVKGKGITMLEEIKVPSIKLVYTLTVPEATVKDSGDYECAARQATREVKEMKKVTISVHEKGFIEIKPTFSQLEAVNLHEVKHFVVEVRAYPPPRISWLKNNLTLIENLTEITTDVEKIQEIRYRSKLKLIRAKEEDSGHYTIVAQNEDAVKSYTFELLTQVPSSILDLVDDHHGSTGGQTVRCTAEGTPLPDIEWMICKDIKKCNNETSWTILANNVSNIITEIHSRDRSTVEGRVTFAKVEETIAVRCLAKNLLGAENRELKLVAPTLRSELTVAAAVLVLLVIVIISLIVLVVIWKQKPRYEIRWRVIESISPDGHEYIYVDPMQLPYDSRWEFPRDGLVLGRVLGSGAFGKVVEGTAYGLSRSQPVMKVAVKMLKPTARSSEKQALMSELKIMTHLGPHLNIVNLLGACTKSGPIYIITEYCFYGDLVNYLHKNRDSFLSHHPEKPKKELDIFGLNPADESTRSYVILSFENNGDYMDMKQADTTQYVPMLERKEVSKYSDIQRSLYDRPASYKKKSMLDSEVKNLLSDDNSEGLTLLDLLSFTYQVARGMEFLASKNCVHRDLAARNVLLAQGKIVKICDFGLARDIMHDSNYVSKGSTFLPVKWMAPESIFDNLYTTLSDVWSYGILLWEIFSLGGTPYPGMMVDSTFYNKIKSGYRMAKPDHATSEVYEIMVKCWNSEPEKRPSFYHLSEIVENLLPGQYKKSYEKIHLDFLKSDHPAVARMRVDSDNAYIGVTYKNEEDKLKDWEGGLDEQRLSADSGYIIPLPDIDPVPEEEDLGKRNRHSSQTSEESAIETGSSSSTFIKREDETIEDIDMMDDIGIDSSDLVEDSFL
Receptor-type tyrosine-protein kinase FLT3 (Homo sapiens), sequence (P36888 whole entry): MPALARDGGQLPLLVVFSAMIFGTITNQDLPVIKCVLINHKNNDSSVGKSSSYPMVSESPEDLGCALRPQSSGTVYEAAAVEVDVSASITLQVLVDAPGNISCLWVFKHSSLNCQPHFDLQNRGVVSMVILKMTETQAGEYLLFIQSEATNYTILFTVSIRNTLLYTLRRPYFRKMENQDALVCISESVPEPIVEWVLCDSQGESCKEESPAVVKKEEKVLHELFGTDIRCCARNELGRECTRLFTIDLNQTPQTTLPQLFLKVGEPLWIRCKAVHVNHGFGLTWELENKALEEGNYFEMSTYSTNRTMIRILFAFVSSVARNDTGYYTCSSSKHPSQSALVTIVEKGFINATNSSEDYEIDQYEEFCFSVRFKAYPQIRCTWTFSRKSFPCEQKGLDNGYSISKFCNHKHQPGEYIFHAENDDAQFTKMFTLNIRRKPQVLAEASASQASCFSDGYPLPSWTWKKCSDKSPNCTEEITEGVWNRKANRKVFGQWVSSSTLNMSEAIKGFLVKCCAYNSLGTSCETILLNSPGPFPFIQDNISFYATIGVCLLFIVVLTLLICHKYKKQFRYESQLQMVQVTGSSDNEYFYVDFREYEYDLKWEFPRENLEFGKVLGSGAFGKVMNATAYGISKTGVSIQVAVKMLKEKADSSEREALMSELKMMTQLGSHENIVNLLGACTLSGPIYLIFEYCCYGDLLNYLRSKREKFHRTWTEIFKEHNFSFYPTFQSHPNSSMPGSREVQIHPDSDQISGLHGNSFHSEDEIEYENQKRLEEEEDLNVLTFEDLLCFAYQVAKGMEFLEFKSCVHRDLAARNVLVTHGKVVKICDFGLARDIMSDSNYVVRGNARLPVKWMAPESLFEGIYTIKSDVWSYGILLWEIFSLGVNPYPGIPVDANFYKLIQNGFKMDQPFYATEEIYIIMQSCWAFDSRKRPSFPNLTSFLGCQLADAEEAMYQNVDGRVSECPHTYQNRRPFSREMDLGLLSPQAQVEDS
Mitogen-activated protein kinase kinase kinase 10 (Homo sapiens), sequence (Q02779 whole entry, looked up): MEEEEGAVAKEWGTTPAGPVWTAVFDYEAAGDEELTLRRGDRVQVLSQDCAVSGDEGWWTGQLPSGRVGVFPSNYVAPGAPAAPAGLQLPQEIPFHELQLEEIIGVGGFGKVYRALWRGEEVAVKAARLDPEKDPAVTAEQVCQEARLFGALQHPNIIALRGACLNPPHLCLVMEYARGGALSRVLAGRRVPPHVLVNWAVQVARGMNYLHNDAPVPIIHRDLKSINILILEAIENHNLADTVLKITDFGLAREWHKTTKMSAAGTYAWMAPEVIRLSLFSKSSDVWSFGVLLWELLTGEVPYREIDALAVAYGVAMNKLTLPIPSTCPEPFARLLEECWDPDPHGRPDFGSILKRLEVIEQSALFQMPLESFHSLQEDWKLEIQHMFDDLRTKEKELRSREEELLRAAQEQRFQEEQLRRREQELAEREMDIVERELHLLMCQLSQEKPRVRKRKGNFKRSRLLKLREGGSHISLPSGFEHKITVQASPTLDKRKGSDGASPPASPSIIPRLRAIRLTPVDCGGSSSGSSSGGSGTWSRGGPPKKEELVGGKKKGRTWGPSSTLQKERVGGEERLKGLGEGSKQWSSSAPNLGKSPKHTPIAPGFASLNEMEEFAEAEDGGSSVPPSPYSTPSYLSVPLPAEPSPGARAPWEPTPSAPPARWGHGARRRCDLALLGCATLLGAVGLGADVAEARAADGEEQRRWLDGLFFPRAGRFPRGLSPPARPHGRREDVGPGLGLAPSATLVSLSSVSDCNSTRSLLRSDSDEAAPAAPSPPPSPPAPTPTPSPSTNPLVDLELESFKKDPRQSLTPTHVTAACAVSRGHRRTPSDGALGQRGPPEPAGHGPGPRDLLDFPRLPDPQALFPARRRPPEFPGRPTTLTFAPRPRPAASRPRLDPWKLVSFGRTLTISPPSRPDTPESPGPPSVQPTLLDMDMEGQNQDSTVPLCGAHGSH
Serine/threonine-protein kinase MARK2 (Homo sapiens), sequence (Q7KZI7 whole entry, the tested form may be a part): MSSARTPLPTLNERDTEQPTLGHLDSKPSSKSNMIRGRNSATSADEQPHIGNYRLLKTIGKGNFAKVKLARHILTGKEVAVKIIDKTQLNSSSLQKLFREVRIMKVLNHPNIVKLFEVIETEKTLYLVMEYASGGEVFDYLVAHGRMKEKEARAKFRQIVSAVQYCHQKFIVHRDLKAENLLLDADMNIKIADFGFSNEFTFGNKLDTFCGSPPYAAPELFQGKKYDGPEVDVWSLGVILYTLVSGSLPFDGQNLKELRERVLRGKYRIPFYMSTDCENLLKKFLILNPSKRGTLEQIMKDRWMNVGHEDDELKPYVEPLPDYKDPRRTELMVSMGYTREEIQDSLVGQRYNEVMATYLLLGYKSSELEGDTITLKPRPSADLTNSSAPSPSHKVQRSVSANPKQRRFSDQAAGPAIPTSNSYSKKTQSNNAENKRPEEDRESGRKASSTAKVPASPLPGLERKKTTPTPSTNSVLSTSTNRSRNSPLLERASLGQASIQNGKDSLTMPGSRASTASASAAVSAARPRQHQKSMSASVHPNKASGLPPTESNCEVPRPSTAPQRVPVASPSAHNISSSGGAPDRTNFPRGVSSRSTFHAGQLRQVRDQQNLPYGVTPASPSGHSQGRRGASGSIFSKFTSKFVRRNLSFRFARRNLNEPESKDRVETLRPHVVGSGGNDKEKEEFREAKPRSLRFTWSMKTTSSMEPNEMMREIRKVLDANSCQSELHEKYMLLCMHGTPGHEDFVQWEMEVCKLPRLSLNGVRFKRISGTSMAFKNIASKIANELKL
Ribosomal protein S6 kinase alpha-5 (Homo sapiens), sequence (O75582 whole entry, looked up): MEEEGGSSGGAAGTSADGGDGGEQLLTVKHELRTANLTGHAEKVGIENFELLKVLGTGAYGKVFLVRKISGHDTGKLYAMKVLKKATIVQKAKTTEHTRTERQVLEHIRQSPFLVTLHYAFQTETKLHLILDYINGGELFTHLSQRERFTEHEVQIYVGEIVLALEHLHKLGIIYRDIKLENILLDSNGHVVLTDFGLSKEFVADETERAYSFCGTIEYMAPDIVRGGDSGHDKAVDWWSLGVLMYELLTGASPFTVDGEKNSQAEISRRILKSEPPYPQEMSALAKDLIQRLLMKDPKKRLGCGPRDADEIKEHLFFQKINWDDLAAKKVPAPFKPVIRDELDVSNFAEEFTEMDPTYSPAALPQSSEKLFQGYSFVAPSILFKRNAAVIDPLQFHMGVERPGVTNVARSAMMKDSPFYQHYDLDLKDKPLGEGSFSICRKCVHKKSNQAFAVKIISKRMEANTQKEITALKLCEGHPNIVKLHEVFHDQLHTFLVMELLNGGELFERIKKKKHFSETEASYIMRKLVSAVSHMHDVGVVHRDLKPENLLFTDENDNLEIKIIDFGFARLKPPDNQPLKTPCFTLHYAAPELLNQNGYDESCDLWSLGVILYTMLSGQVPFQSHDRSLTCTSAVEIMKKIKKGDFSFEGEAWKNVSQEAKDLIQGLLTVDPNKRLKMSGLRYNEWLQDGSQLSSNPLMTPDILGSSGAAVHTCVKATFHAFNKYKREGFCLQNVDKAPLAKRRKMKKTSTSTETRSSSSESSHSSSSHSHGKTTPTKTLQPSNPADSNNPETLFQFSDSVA

CC(C)(O)CNc1ncc(-c2ccnc(Nc3ccnc(Cl)c3)n2)c(CC2CC2)n1 was tested, and the inhibition [1] was “inactive”, the inhibition [2] was “inactive” and the Activity [3] was 121%. The pIC50 [4] was 4.95, the Activity [5] was 77% and the inhibition [6] was “inactive”. For the same compound, the Activity [7] was 108%, the Activity [8] was 111% and the inhibition [9] was “inactive”. For the same compound, the inhibition [10] was “inactive”, the inhibition [11] was “inactive” and the inhibition [12] was “inactive”. For the same compound, the inhibition [13] was “inactive”, the inhibition [14] was “inactive” and the inhibition [15] was “inactive”. The inhibition [16] was “inactive”, the inhibition [17] was “inactive” and the Activity [18] was 92%. The inhibition [19] was “inactive”, the Activity [20] was 105% and the inhibition [21] was “inactive”. The inhibition [22] was “inactive”, the inhibition [23] was “inactive” and the inhibition [24] was “inactive”. The Activity [25] was 95%.

Source: ChEMBL document CHEMBL5705899 (Biochem J, 2014)
